The values below come from ChEMBL document CHEMBL3603742, “Design, synthesis and cytotoxicity studies of dithiocarbamate ester derivatives of emetine in prostate cancer cell lines” (Bioorg Med Chem, 2015).

Format in all cases: functional, cell-based
Assay [1] has as its system LNCaP. In words: Cytotoxicity against human LNCAP cells after 3 days by MTT assay. To be noted: 72 h. The method in brief: (§1)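 Human prostate lines from ATCC were kept in log phase in RPMI with 10% FBS, 1% L-glutamine and 1% penicillin-streptomycin at 37 °C, 5% CO2. PC3 and DU145 were seeded at 2.5 X 10^3 cells/well and LNCaP at 6 X 10^3 cells/well, then left 24 h. Cells were exposed continuously to 0.01–10 μM (0.1% DMSO final; DMSO controls), with MTT viability read on days 3, 5 and 7.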
In general terms: Tetrazolium dyes change colour on reduction, which living cells bring about.

Assay [2] concerns PC-3. In words: Cytotoxicity against human PC3 cells after 3 days by MTT assay. To be noted: PC-3, 72 h. The method in brief:
as §1

Assay [3] relates to DU-145. The assay can be described thus: Cytotoxicity against human DU145 cells after 3 days by MTT assay. The settings on record: DU-145, 72 h. The method in brief: as §1
Assay [4] concerns LNCaP. In words: Cytotoxicity against human LNCAP cells after 5 days by MTT assay. To be noted: 120 h. The method in brief:
as §1

Assay [5] relates to PC-3. In words: Cytotoxicity against human PC3 cells after 5 days by MTT assay. To be noted: PC-3, 120 h. The method in brief:
as §1

Assay [6] deals with DU-145. In words: Cytotoxicity against human DU145 cells after 5 days by MTT assay. To be noted: DU-145, 120 h. In a few lines:
as §1

Assay [7] deals with DU-145. The assay can be described thus: Cytotoxicity against human DU145 cells after 7 days by MTT assay. The settings on record: DU-145, 168 h. In a few lines: as §1
The subject of assay [8] is LNCaP. In words: Cytotoxicity against human LNCAP cells after 7 days by MTT assay. The settings on record: 168 h. The method in brief: as §1
In assay [9] the test system is PC-3. In words: Cytotoxicity against human PC3 cells after 7 days by MTT assay. To be noted: PC-3, 168 h. The method in brief: as §1

The term IC50 denotes the midpoint of a concentration-inhibition curve. A lower IC50 goes with greater potency in that assay. As to `CC[C@H]1CN2CCc3cc(OC)c(OC)cc3[C@@H]2C[C@@H]1C[C@@H]1c2cc(OC)c(OC)cc2CCN1C(=S)S`, the IC50 with LNCaP [1] came out at 565 nM; with PC-3 [2], 442 nM; in the assay with DU-145 [3], 377 nM; in the assay on LNCaP [4] it was 88 nM; with PC-3 [5], 91 nM; in the assay with DU-145 [6], 80 nM. In the assay on DU-145 [7], the IC50 was determined as 79 nM.
For `CC[C@H]1CN2CCc3cc(OC)c(OC)cc3[C@@H]2C[C@@H]1C[C@@H]1c2cc(OC)c(OC)cc2CCN1C(=S)SCc1ccccc1`, the IC50 in the assay with PC-3 [2] was determined as 2540 nM; in the assay with DU-145 [3] it was 2740 nM; with LNCaP [4], 1890 nM; in the assay on PC-3 [5], 2020 nM; in the assay with DU-145 [6], 2070 nM; with LNCaP [8], 1310 nM. This compound gave an IC50 in the assay with DU-145 [7] of 1980 nM.
For `CCCCCCSC(=S)N1CCc2cc(OC)c(OC)cc2[C@H]1C[C@H]1C[C@H]2c3cc(OC)c(OC)cc3CCN2C[C@@H]1CC`, the IC50 was found to be 3660 nM in the assay on LNCaP [1]; 5980 nM in the assay on PC-3 [2]; 3660 nM in the assay with DU-145 [3]; 1610 nM with LNCaP [4]; 3210 nM in the assay on PC-3 [5]; 3190 nM in the assay on DU-145 [6]. For the same compound, the IC50 in the assay on LNCaP [8] came to 1590 nM; in the assay with PC-3 [9], 3030 nM; in the assay with DU-145 [7] it was 2300 nM.
As for `CC[C@H]1CN2CCc3cc(OC)c(OC)cc3[C@@H]2C[C@@H]1C[C@@H]1c2cc(OC)c(OC)cc2CCN1C(=S)SCCCCC(=O)OC`, the IC50 in the assay on LNCaP [1] came to 4780 nM; in the assay on PC-3 [2] it was 8260 nM; in the assay with DU-145 [3], 3220 nM; in the assay on LNCaP [4] it was 2310 nM; with PC-3 [5], 4860 nM; with DU-145 [6] it was 3150 nM. Further, the IC50 was determined as 1760 nM in the assay on LNCaP [8], 4360 nM in the assay on PC-3 [9] and 2250 nM with DU-145 [7].
In the case of `CC[C@H]1CN2CCc3cc(OC)c(OC)cc3[C@@H]2C[C@@H]1C[C@@H]1c2cc(OC)c(OC)cc2CCN1C(=S)SCCC(N)=O`, the IC50 in the assay with LNCaP [1] was 9220 nM; in the assay on PC-3 [2] it was over 10000 nM; in the assay on DU-145 [3], over 10000 nM; in the assay with LNCaP [4], 4730 nM; with PC-3 [5], 6560 nM; in the assay with DU-145 [6] it was over 10000 nM. Also, the IC50 with LNCaP [8] is 3390 nM; in the assay on PC-3 [9], 5200 nM; with DU-145 [7] it was over 10000 nM.
As to `CC[C@H]1CN2CCc3cc(OC)c(OC)cc3[C@@H]2C[C@@H]1C[C@@H]1c2cc(OC)c(OC)cc2CCN1C(=S)SCC(=O)Nc1ccc(Br)cc1`, the IC50 was determined as 5280 nM in the assay with LNCaP [1]; 3870 nM with PC-3 [2]; 5650 nM in the assay on DU-145 [3]; 2190 nM in the assay on LNCaP [4]; 2770 nM in the assay with PC-3 [5]; 2800 nM in the assay on DU-145 [6]. For the same compound, the IC50 with LNCaP [8] worked out at 1700 nM; in the assay with PC-3 [9], 1510 nM; with DU-145 [7], 1600 nM.
`CC[C@H]1CN2CCc3cc(OC)c(OC)cc3[C@@H]2C[C@@H]1C[C@@H]1c2cc(OC)c(OC)cc2CCN1C(=S)SCC(=O)c1ccc(Cl)cc1`: the IC50 in the assay on LNCaP [1] stood at 5720 nM; in the assay with PC-3 [2], 3590 nM; in the assay on DU-145 [3] it was 3170 nM; in the assay on LNCaP [4], 2310 nM; in the assay with PC-3 [5], 2700 nM; with DU-145 [6] it was 3200 nM. For the same compound, the IC50 is 1950 nM in the assay on LNCaP [8], 2690 nM with PC-3 [9] and 2450 nM in the assay on DU-145 [7].
Turning to `CCOC(=O)c1ccc(NC(=O)CSC(=S)N2CCc3cc(OC)c(OC)cc3[C@H]2C[C@H]2C[C@H]3c4cc(OC)c(OC)cc4CCN3C[C@@H]2CC)cc1`, the IC50 worked out at 4670 nM in the assay with LNCaP [1]; 4360 nM in the assay on PC-3 [2]; 5160 nM in the assay on DU-145 [3]; 2720 nM in the assay with LNCaP [4]; 2710 nM in the assay with PC-3 [5]; 2900 nM with DU-145 [6]. Besides, the IC50 in the assay on LNCaP [8] worked out at 1660 nM; in the assay on PC-3 [9], 1900 nM; in the assay with DU-145 [7], 2470 nM.
As to `CC[C@H]1CN2CCc3cc(OC)c(OC)cc3[C@@H]2C[C@@H]1C[C@@H]1c2cc(OC)c(OC)cc2CCN1C(=S)SCCN1C(=O)c2ccccc2C1=O`, the IC50 in the assay with LNCaP [1] was determined as 3220 nM; in the assay on PC-3 [2], 3210 nM; in the assay on DU-145 [3], 3810 nM; with LNCaP [4], 2800 nM; in the assay with PC-3 [5], 2770 nM; in the assay on DU-145 [6], 3580 nM. Besides, the IC50 in the assay on LNCaP [8] is 2300 nM; in the assay with PC-3 [9], 2380 nM; in the assay on DU-145 [7], 3050 nM.
On to `CC[C@H]1CN2CCc3cc(OC)c(OC)cc3[C@@H]2C[C@@H]1C[C@H]1NCCc2cc(OC)c(OC)cc21` [EMETINE], for which the results for the IC50 with LNCaP [1], in the assay on LNCaP [4] and with LNCaP [8] were 37 nM, 27 nM and 37 nM, respectively.
